# Assay results of several laboratories.
Structure (SMILES),tested on,assay,test system,conditions,quantity,value
CCCS(=O)(=O)Oc1ccc(C=NNC(=O)CSc2nc3c(C)cccc3c(=O)n2-c2ccccc2)cc1,Klebsiella pneumoniae,"microbial growth, well diffusion",,20 µg/mL,inhibition zone,3 mm
CC1(C)C[C@H]2[C@H]1CC[C@]1(C)CCC[C@@]2(n2cc(C(=O)NC3CCNCC3)nn2)C1,HT-29,"cell growth or viability, CCK-8",,50 µM,inhibition,74.4%
COc1cc(C=NNC(=O)CSc2nc3c(C)cccc3c(=O)n2-c2ccccc2)ccc1OS(C)(=O)=O,Klebsiella pneumoniae,"microbial growth, well diffusion",,20 µg/mL,inhibition zone,3 mm
CN(C)c1ccc(C=Nn2c(-c3ccccc3)nc3ccc(Cl)cc3c2=O)cc1,LLC-PK1,"cell growth or viability, MTT",,72 h,IC50,62.8 µM
CCS(=O)(=O)Oc1cc(C=NNC(=O)CSc2nc3ccc(Cl)cc3c(=O)n2-c2ccccc2)ccc1OC,Klebsiella pneumoniae,"microbial growth, well diffusion",,20 µg/mL,inhibition zone,2 mm
COc1ccc(C=Nn2c(-c3ccccc3)nc3ccc(Cl)cc3c2=O)cc1O,LLC-PK1,"cell growth or viability, MTT",,72 h,IC50,279 µM
COc1ccc(-c2cn([C@@]34CCC[C@@](C)(CC[C@@H]5[C@@H]3CC5(C)C)C4)nn2)cc1,HT-29,"cell growth or viability, CCK-8",,50 µM,inhibition,44.8%
O=c1c2cc(Cl)ccc2nc(-c2ccccc2)n1N=Cc1ccc(Cl)c(Cl)c1,LLC-PK1,"cell growth or viability, MTT",,72 h,IC50,337 µM
CC(C)(O/N=C(\C(=O)N[C@@H]1C(=O)N2C(C(=O)[O-])=C(C[n+]3ccccc3)CS[C@H]12)c1csc(N)n1)C(=O)O,Klebsiella pneumoniae,"microbial growth, broth dilution",ATCC43816,,MIC,< 0.5 µg/mL
CCCS(=O)(=O)Oc1ccc(C=NNC(=O)CSc2nc3ccc(Cl)cc3c(=O)n2-c2ccccc2)cc1,Klebsiella pneumoniae,"microbial growth, well diffusion",,20 µg/mL,inhibition zone,3 mm
CC1(C)C[C@H]2[C@H]1CC[C@]1(C)CCC[C@@]2(NS(=O)(=O)C(C)(C)C)C1,HT-29,"cell growth or viability, CCK-8",,10 µM,inhibition,< 50%
C=C[C@]1(C)C[C@@H](OC(=O)CS[C@@H]2C[C@H]3CC[C@@H](C2)N3C)[C@]2(C)[C@H](C)CC[C@]3(CCC(=O)[C@H]32)[C@@H](C)[C@@H]1O,Streptococcus pneumoniae,microbial growth,PRSP,clinical isolate,MIC90,0.0312 µg/mL
CC1(C)C[C@H]2[C@H]1CC[C@]1(C)CCC[C@@]2(n2cc(CNC(N)=O)nn2)C1,HT-29,"cell growth or viability, CCK-8",,10 µM,inhibition,< 50%
CN[C@H](CC(C)C)C(=O)N[C@H]1C(=O)N[C@@H](CC(N)=O)C(=O)N[C@H]2C(=O)N[C@H]3C(=O)N[C@H](C(=O)N[C@H](C(=O)O)c4cc(O)cc(O)c4-c4cc3ccc4O)[C@H](O)c3ccc(c(Cl)c3)Oc3cc2cc(c3O[C@@H]2O[C@H](CO)[C@@H](O)[C@H](O)[C@H]2O[C@H]2C[C@](C)(N)[C@H](O)[C@H](C)O2)Oc2ccc(cc2Cl)[C@H]1O,Streptococcus pneumoniae,"microbial growth, agar dilution",ATCC49619,,MIC,0.5 µg/mL
CC1(C)C[C@H]2[C@H]1CC[C@]1(C)CCC[C@@]2(n2cc(C(=O)O)nn2)C1,HT-29,"cell growth or viability, CCK-8",,50 µM,inhibition,32.3%
COc1ccc(C=NNC(=O)CSc2nc3c(C)cccc3c(=O)n2-c2ccccc2)cc1OS(C)(=O)=O,Klebsiella pneumoniae,"microbial growth, well diffusion",,20 µg/mL,inhibition zone,2 mm
CC[C@H]1OC(=O)[C@H](C)[C@@H](O[C@H]2C[C@@](C)(OC)[C@@H](O)[C@H](C)O2)[C@H](C)[C@@H](O[C@@H]2O[C@H](C)C[C@H](N(C)C)[C@H]2O)[C@](C)(O)C[C@@H](C)/C(=N\OCOCCOC)[C@H](C)[C@@H](O)[C@]1(C)O,Streptococcus pneumoniae,microbial growth,PRSP,clinical isolate,MIC90,16 µg/mL
Cc1nc(Nc2ncc(C(=O)Nc3c(C)cccc3Cl)s2)cc(N2CC[C@H](O)C2)n1,U2932,"cell growth or viability, ATP luminescence",,"10 µM, 72 h",inhibition,58%
COc1cc(C=NNC(=O)CSc2nc3ccc(Cl)cc3c(=O)n2-c2ccccc2)ccc1OS(C)(=O)=O,Klebsiella pneumoniae,"microbial growth, well diffusion",,20 µg/mL,inhibition zone,2 mm
CC1(C)C[C@H]2[C@H]1CC[C@]1(C)CCC[C@@]2(n2cc(CN3CCOCC3)nn2)C1,HT-29,"cell growth or viability, CCK-8",,50 µM,inhibition,45%
Nc1ccc(S(=O)(=O)Nc2ncccn2)cc1,Klebsiella pneumoniae,"microbial growth, well diffusion",,20 µg/mL,inhibition zone,2 mm
CC1(C)C[C@H]2[C@H]1CC[C@]1(C)CCC[C@@]2(NS(C)(=O)=O)C1,HT-29,"cell growth or viability, CCK-8",,10 µM,inhibition,< 50%
CC1(C)S[C@@H]2[C@H](NC(=O)[C@H](N)c3ccccc3)C(=O)N2[C@H]1C(=O)O,Streptococcus pneumoniae,microbial growth,,clinical isolate,MIC90,4 µg/mL
CC1(C)C[C@H]2[C@H]1CC[C@]1(C)CCC[C@@]2(NS(=O)(=O)c2ccc(OC(F)(F)F)cc2)C1,HT-29,"cell growth or viability, CCK-8",,50 µM,inhibition,75.9%
Cc1cccc2c(=O)n(-c3ccccc3)c(SCC(=O)NN=Cc3ccc(OS(C)(=O)=O)cc3)nc12,Klebsiella pneumoniae,"microbial growth, well diffusion",,20 µg/mL,inhibition zone,3 mm
CC(=O)NC[C@H]1CN(c2ccc(N3CCOCC3)c(F)c2)C(=O)O1,Streptococcus pneumoniae,"microbial growth, agar dilution",ATCC49619,,MIC,0.5 µg/mL
